T cell modulator: modulates CD8 T cell binding to vesicles | 2C CD8+ T cell-vesicle binding, flow cytometry; hits give low values | response (vesicle binding), % at 7 µM | actives 0.068% (n = 330,000) | AID 2052;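 active = response, share of CD8 T cells binding vesicles, and their 90th percentile fluorescence all below set limits, cut at about 80% in these data, passing the limit was not always enough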;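 note: values below 100% mean blocked vesicle binding to the CD8+ T cells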
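Incubation: binding step 1.5 h, 37 °C, antibody labelling 20 min, ice; system: murine 2C transgenic CD8+ T lymphocytes; technique: cytometric PE anti-B7-1 and Alexa647 anti-CD8 signals after 1% paraformaldehyde fixation; also added: QL9-charged Drosophila Ld/ICAM-1/B7-1 vesicles; control set: naked versus QL9-loaded vesicles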
Myeloid diff 2: compounds promoting myeloid differentiation | ER-HoxA9 myeloid progenitors, lysozyme-GFP differentiation, flow cytometry | calls only at 10 µM | actives 1% (n = 360,000) | AID 624256;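 active = normalized GFP-positive differentiation at or above the plate's own cutoff, the solvent-only control mean plus 3 SD; inconclusive = no clear call, values can overlap the other calls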;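 note: cells exposed to compound for four days before flow analysis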
Vif imaging: HIV Vif inhibition. HEK293T cells, Vif self-association by quenched fluorescence, imaging, 24 h. actives 0.35% (n = 340,000). AID 602346. inhibition, % at 7.49 µM; in the data active = inhibition above about 50%, passing the limit was not always enough; inconclusive = no clear call, values can overlap the other calls; inactive = below about 31%
Pemphigus Ab inh: inhibitors of pemphigus antibody binding to human desmoglein-3; P32926; DSG3-coupled beads, scFv-anti-DSG3-GFP binding, flow cytometry; hits give low values; binding (percent of control), % at 10 µM; actives 0.48% (n = 310,000);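 active = binding more than 3 SD below its plate's average and above zero; inconclusive = below that plate limit but binding exactly zero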;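 note: hits lower antibody fragment binding to DSG3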
Target sequence (P32926 whole entry, looked up, the tested form may be a part): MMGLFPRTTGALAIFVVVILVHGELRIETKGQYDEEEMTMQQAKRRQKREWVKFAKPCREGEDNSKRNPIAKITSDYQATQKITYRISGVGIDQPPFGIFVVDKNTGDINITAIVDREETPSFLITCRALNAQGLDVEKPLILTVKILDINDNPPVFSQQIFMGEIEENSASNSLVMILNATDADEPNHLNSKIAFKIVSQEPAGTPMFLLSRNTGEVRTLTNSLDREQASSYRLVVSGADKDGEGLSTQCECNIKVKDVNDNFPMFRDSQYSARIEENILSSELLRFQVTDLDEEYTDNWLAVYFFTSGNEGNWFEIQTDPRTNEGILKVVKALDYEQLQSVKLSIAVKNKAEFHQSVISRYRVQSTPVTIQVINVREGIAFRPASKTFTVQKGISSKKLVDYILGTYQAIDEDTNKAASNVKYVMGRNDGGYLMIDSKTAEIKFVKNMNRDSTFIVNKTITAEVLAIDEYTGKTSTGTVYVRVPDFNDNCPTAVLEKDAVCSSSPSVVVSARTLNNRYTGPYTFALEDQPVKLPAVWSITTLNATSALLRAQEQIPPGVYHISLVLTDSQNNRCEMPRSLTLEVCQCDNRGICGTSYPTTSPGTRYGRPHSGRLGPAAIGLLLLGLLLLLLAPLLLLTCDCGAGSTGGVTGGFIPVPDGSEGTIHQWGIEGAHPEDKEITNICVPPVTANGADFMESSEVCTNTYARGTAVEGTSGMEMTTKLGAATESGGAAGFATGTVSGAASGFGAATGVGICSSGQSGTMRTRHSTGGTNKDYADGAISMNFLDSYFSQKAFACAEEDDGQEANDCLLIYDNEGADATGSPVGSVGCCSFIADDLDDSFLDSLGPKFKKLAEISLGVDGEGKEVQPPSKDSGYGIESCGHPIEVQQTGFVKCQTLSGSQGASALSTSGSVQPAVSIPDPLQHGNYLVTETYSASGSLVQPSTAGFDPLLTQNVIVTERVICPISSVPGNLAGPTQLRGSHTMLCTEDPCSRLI
Hits are given with their value; . = inactive; ? = inconclusive; / = not tested or not shown; + = active, no number. In the library only some 1.7% were active in any assay of this set; here they are far more common.

SMILES | T cell modulator | Myeloid diff 2 | Vif imaging | Pemphigus Ab inh
Nc1c(C(=O)Nc2cccc(F)c2)nnn1-c1cccc(C(F)(F)F)c1 | . | / | . | 93
COc1ccc(Br)cc1CN(C)CC(=O)NCc1ccc(F)cc1 | . | + | . | .
N#CC(C(=O)NCc1ccccc1)c1nc2ccccc2nc1N1CCCC1 (configuration not stated) | . | + | . | .
COn1c(=O)c(-c2cccs2)[n+]([O-])c2ccccc21 | . | . | . | .
CCN(CC)c1nc2cc(OC)ccc2cc1C#N | . | + | / | .
Cc1cc(O)ccc1Nc1nc(-c2cccs2)cs1 | . | + | . | .
CCOC(=O)[C@]12CCCC=C1N(Cc1cccc3ccccc13)C(=O)[C@H](CC(=O)NCCCN1CCCC1=O)C2 | / | . | / | /
COC(=O)c1cc2ccsc2n1CC(=O)N1CCCc2ccccc21 | . | . | . | .
CC(C)NC(=O)C1(C)CN(S(C)(=O)=O)CC(=O)N1Cc1cccs1 (configuration not stated) | / | . | / | /
CCC(C(=O)Nc1ncn[nH]1)(C(F)(F)F)C(F)(F)F | . | + | . | /
COc1ccc(NC(=O)C2Cc3c(-c4cccc(C(C)=O)c4)ccnc3O2)cc1 (configuration not stated) | / | ? | . | /
COc1ccc(C2=NS(=O)(=O)N(C)C(C(=O)NCc3ccc4c(c3)OCO4)=C2)cc1OC | . | . | / | 63
COc1ccc(-c2nnn(CC(=O)NCCc3ccc(OC)c(OC)c3)n2)cc1 | . | . | . | 38.1
N#CCCN/N=C(/Cc1nc2ccccc2[nH]1)c1cccc(Cl)c1 | . | + | . | .
O=C(COC(=O)c1ccc(Cl)c(S(=O)(=O)N2CCCCC2)c1)NC1CCCCC1 | / | . | . | .
CN(c1cccc2cccnc12)S(=O)(=O)c1ccccc1 | . | . | . | /
O=C(CCCN1C(=O)c2cccnc2C1=O)Nc1ccc(Br)cc1 | . | . | 59 | .
O=S(=O)(c1ccccc1)N1CC2CC(Br)C(Br)CC21 (configuration not stated) | / | . | . | .
CCN(CC)S(=O)(=O)c1cc(NC(=O)C(C)N2CCc3ccccc32)ccc1C (configuration not stated) | . | + | . | .
CCCCn1c(NC(=O)c2ccccc2Cl)c(C#N)c2nc3ccccc3nc21 | . | + | . | .
CCOc1ccc(CCNC(=O)CN2C(=O)NC3(CCCCC3C)C2=O)cc1OCC (configuration not stated) | . | . | . | .
CCOc1ccc(N(CC(=O)N2CCc3ccccc32)S(=O)(=O)c2c(C)noc2C)cc1 | . | + | . | .
O=S1(=O)CC(N2CC=CC2)CN1C1CCCCC1 (configuration not stated) | / | . | / | /
COc1ccc(C(=O)/C=C/Nc2ccc(S(N)(=O)=O)cc2)cc1OC | . | . | . | 71
CN(C)S(=O)(=O)c1ccc(NC(=O)COC(=O)C2COc3ccccc3O2)cc1 (configuration not stated) | . | . | 67 | .
SMILES | T cell modulator | Myeloid diff 2 | Vif imaging | Pemphigus Ab inh
O=S(=O)(c1ccc(Br)cc1)N1CCN(c2cc(-c3ccccc3)nc3ncnn23)CC1 | . | . | . | .
Cc1cc(Br)c(NC(=O)c2c(-c3c(Cl)cccc3Cl)noc2C)c(Br)c1 | 26 | . | . | .
CN(C)S(=O)(=O)n1cc(/C=C(\NC(=O)c2ccccc2Cl)C(=O)N2CCOCC2)c2ccccc21 | . | . | . | .
Cc1ccc(C)c(N2CCN(C(=O)c3ccc4nc(-c5ccco5)c(-c5ccco5)nc4c3)CC2)c1 | . | . | . | 69.4
Cn1c(CC(O)c2nc3ccccc3n2C)nc2ccccc21 (configuration not stated) | / | . | . | .
COCCNC(=O)C1(C(F)(F)F)CC(CCCO)CCCO1 (configuration not stated) | . | . | . | .
CN1CCN(c2ccc(CNC(=O)C3(C)Cc4c(-c5ccccc5)ccnc4O3)cc2)CC1 (configuration not stated) | / | . | / | /
CCOc1cc(/C=C2\N=C(C)OC2=O)cc(Br)c1OCCc1ccccc1 | . | . | . | .
O=C(NC(c1ccc(-c2ccccc2)cc1)c1cnccn1)C1CCN(Cc2cccs2)CC1 (configuration not stated) | / | . | / | /
COc1cc(C)ccc1OCc1cc(C(=O)NC(c2ccccn2)C(F)(F)F)no1 (configuration not stated) | / | . | . | 79
O=C1CS/C(=N/N=C/c2cccs2)N1 | . | . | . | .
CCN(CC)Cc1ccc(NC(=O)c2sc3cc(Cl)ccc3c2Cl)cc1 | . | + | . | .

Source: PubChem BioAssay (several laboratories)
